Results published in ChEMBL document CHEMBL1782010, “Synthesis and evaluation of quinoxaline derivatives as potential influenza NS1A protein inhibitors” (Bioorg Med Chem Lett, 2011).
Active and inactive are the calls of the source. The calls are words filed in the database; no cut-off is given here.

What was measured:
[1] = tested on: Influenza A virus (A/udorn/1972(H3N2)); test: Inhibition of Influenza A/Udorn/72/H3N2 full length GST-tagged NS1A/FAM-double strand RNA-interaction at 50 uM after 1 hr by fluorescence polarization assay
How it was run: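 Fluorescence polarization: carboxyfluorescein-labelled dsRNA (FAM-dsRNA) probe binds NS1A protein, which raises polarization. Disruption of binding read at 50 μM compound and reported as % binding. Run in duplicate; values averaged.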

[2] = tested on: Nucleic Acid; test: Binding affinity to double strand RNA assessed as denaturation of double strand RNA to single strand RNA at 50 uM after 1 hr by fluorescence polarization assay; format: nucleic-acid assay
How it was run: (§1)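 Counter-screen of FAM-dsRNA alone, with no NS1A target, by an analogous fluorescence polarization assay at 50 μM compound. Reported as % intercalation: a positive sign means intercalation into the dsRNA, a negative sign means denaturation of the dsRNA to single strands. Duplicates averaged.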

[3] = tested on: Nucleic Acid; test: Binding affinity to double strand RNA assessed as compound intercalation to double strand RNA at 50 uM after 1 hr by fluorescence polarization assay; format: nucleic-acid assay; how it was run: as §1
[4] = Inhibition of Influenza A/Udorn/72/H3N2 full length GST-tagged NS1A/FAM-dsRNA-interaction after 1 hr by fluorescence polarization assay; parameters: species or system Influenza A virus (A/udorn/1972(H3N2))
How it was run: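 Dose-dependent version of the FAM-dsRNA/NS1A fluorescence polarization binding assay. The rise in polarization on probe binding to NS1A gives the read-out, and IC50 is taken from the dose-response. Run in duplicate; values averaged.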

[5] = tested on: Influenza A virus; test: Antiviral activity against Influenza A/Udorn/72 virus infected in MDCK cells assessed as reduction of plaque forming unit at 60 uM treated 1 hr after infection measured after 36 hrs by plaque assay; format: functional, organism-based; details: Influenza A virus (A/udorn/1972(H3N2))
How it was run: (§2)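 MDCK cells infected with influenza A/Udorn/72, either at MOI 5 (single-cycle growth) or at MOI 0.001 (multiple-cycle growth). After 1 h infection, growth medium containing compound diluted in DMSO was added; control received 0.1% DMSO. Virus yield was followed over time as growth curves.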

[6] = tested on: Influenza A virus; test: Antiviral activity against Influenza A/Udorn/72 virus infected in MDCK cells assessed as inhibition of viral growth at 30 uM treated 1 hr after infection measured up to 15 hrs by plaque assay relative to control; format: functional, Influenza A virus (A/udorn/1972(H3N2)); how it was run: as §2

SMILES | inhibition [1] | Activity [2] | Activity [3] | further results
COc1ccccc1CNC(=O)c1ccc2nc(-c3ccco3)c(-c3ccco3)nc2c1 | 29.5% | -17.7% | – | –
O=C(NCc1ccc(F)cc1)c1ccc2nc(-c3ccco3)c(-c3ccco3)nc2c1 | 49% | – | 6.3% | –
Oc1cccc(-c2nc3ccccc3nc2-c2cccc(O)c2)c1 | 10.9% | -4.8% | – | –
O=C(O)c1ccc2nc(-c3ccco3)c(-c3ccco3)nc2c1 | 60.9% | – | 5.8% | –
COc1cccc(-c2nc3ccccc3nc2-c2cccc(OC)c2)c1 | 1.4% | -6% | – | –
O=C(NCc1cccc(F)c1)c1ccc2nc(-c3ccco3)c(-c3ccco3)nc2c1 | 13.6% | -11.6% | – | –
Oc1ccccc1-c1nc2ccccc2nc1-c1ccccc1O | -0.9% | – | -1% | –
O=C(NCc1cccs1)c1ccc2nc(-c3ccco3)c(-c3ccco3)nc2c1 | 8.2% | -10.5% | – | –
COc1ccc(-c2nc3ccc(C(=O)O)cc3nc2-c2ccc(OC)cc2)cc1 | 4.5% | -4.8% | – | –
COc1ccc(CNC(=O)c2ccc3nc(-c4ccco4)c(-c4ccco4)nc3c2)cc1OC | 39.5% | – | 5.6% | –
O=[N+]([O-])c1ccc2nc(-c3ccccn3)c(-c3ccccn3)nc2c1 | 7.8% | -5.6% | – | –
Oc1cccc(-c2nc3ccc(O)cc3nc2-c2cccc(O)c2)c1 | 25% | – | 18.2% | –
COc1ccccc1-c1nc2ccccc2nc1-c1ccccc1OC | 5% | -6.7% | – | –
Oc1ccc(-c2nc3ccc(O)cc3nc2-c2ccc(O)cc2)cc1 | 38.8% | – | 29.5% | –
COc1ccc(CNC(=O)c2ccc3nc(-c4ccco4)c(-c4ccco4)nc3c2)cc1 | 44% | – | 7.6% | –
COc1ccccc1-c1nc2ccc([N+](=O)[O-])cc2nc1-c1ccccc1OC | 6.7% | -3.7% | – | –
O=C(NCc1ccco1)c1ccc2nc(-c3ccco3)c(-c3ccco3)nc2c1 | 79.5% | – | 5.9% | IC50 [4]: 3.5 µM; Activity [5]: inactive; fold change (FC) [6]: 10
O=C(O)c1ccc2nc(-c3ccc4c(c3)OCO4)c(-c3ccc4c(c3)OCO4)nc2c1 | 23.2% | -4.8% | – | –
COc1cccc(CNC(=O)c2ccc3nc(-c4ccco4)c(-c4ccco4)nc3c2)c1 | 74% | – | 4.5% | IC50 [4]: 6.2 µM
O=[N+]([O-])c1ccc2nc(-c3ccco3)c(-c3ccco3)nc2c1 | 25.5% | – | 25.9% | –
O=C(O)c1ccc2nc(-c3ccc(O)cc3)c(-c3ccc(O)cc3)nc2c1 | 13.3% | -7.7% | – | –
COc1ccccc1-c1nc2ccc(C(=O)O)cc2nc1-c1ccccc1OC | 2.8% | -2.5% | – | –
O=C(O)c1ccc2nc(-c3ccccn3)c(-c3ccccn3)nc2c1 | 15.7% | – | 2.9% | –
COc1cc(CNC(=O)c2ccc3nc(-c4ccco4)c(-c4ccco4)nc3c2)cc(OC)c1OC | 53.6% | -4.7% | – | –

SMILES | inhibition [1] | Activity [2] | Activity [3] | further results
COc1cccc(-c2nc3ccc(OC)cc3nc2-c2cccc(OC)c2)c1 | 7.2% | -8.4% | – | –
O=[N+]([O-])c1ccc2nc(-c3ccc(O)cc3)c(-c3ccc(O)cc3)nc2c1 | 19.5% | -32% | – | –
O=C(NCc1ccccn1)c1ccc2nc(-c3ccco3)c(-c3ccco3)nc2c1 | 64.7% | -9.6% | – | IC50 [4]: 43.3 µM
O=[N+]([O-])c1ccc2nc(-c3ccc4c(c3)OCO4)c(-c3ccc4c(c3)OCO4)nc2c1 | 56.6% | – | 24.4% | –
COc1ccc(-c2nc3ccc(OC)cc3nc2-c2ccc(OC)cc2)cc1 | 1.8% | – | 5.7% | –
COc1ccc2nc(-c3ccco3)c(-c3ccco3)nc2c1 | 54.3% | – | -3.2% | –
COc1ccc2nc(-c3ccccc3OC)c(-c3ccccc3OC)nc2c1 | 4.4% | -5% | – | –
COC(=O)c1ccc2nc(-c3ccco3)c(-c3ccco3)nc2c1 | 76% | -12.3% | – | IC50 [4]: 74.8 µM
COC(=O)c1ccc(CNC(=O)c2ccc3nc(-c4ccco4)c(-c4ccco4)nc3c2)cc1 | 47.9% | – | 8.8% | –
Oc1ccc2nc(-c3ccccc3O)c(-c3ccccc3O)nc2c1 | 10.9% | – | 0.9% | –
c1coc(-c2nc3ccccc3nc2-c2ccco2)c1 | 7.3% | -23.7% | – | –
O=C(O)c1ccc2nc(-c3cccc(O)c3)c(-c3cccc(O)c3)nc2c1 | 28.7% | – | -3.4% | –
O=C(NCc1ccccc1F)c1ccc2nc(-c3ccco3)c(-c3ccco3)nc2c1 | 11.6% | -11.3% | – | –
O=[N+]([O-])c1ccc2nc(-c3cccc(O)c3)c(-c3cccc(O)c3)nc2c1 | 42.8% | -15.8% | – | –
COc1ccc(-c2nc3ccccc3nc2-c2ccc(OC)cc2)cc1 | 0.5% | – | 1.4% | –
COC(=O)CNC(=O)c1ccc2nc(-c3ccco3)c(-c3ccco3)nc2c1 | 26.7% | -27.9% | – | –
c1ccc(-c2nc3ccccc3nc2-c2ccccn2)nc1 | -3.1% | – | 2.3% | –
c1ccc2nc(-c3ccc4c(c3)OCO4)c(-c3ccc4c(c3)OCO4)nc2c1 | 1.5% | – | 7.9% | –
COc1cccc(-c2nc3ccc([N+](=O)[O-])cc3nc2-c2cccc(OC)c2)c1 | 1.5% | – | 1.9% | –
Oc1ccc(-c2nc3ccccc3nc2-c2ccc(O)cc2)cc1 | 10.2% | – | 8.5% | –
COc1cccc(-c2nc3ccc(C(=O)O)cc3nc2-c2cccc(OC)c2)c1 | 9.1% | -4.4% | – | –
COc1ccc(-c2nc3ccc([N+](=O)[O-])cc3nc2-c2ccc(OC)cc2)cc1 | – | – | 113% | –
O=C(O[C@@H]1Cc2c(O)cc(O)cc2O[C@@H]1c1cc(O)c(O)c(O)c1)c1cc(O)c(O)c(O)c1 | 89% | – | – | –
